The source made the active and inactive calls. The calls are words filed in the database; no cut-off is given here.
Legend:
Cynomolgus monkey [1] = experiment: Toxicity in cynomolgus monkey assessed as change in diastolic blood pressure at 30 mg/kg; type: organism-based, Macaca fascicularis; settings: in vivo
Cynomolgus monkey [2] = experiment: Toxicity in cynomolgus monkey assessed as change in heart rate at 30 mg/kg; type: organism-based, Macaca fascicularis; settings: in vivo
Cynomolgus monkey [3] = experiment: Toxicity in cynomolgus monkey assessed as change in systolic blood pressure at 30 mg/kg; type: organism-based, Macaca fascicularis; settings: in vivo
Rattus norvegicus [4] = experiment: Antipain activity in tibial nerve transection surgery model of rat assessed as reduction of mechanical punctate stimuli evoked activity at 3 to 10 mg/kg administered as iv bolus dose measured every 15 mins for 30 mins; type: functional, organism-based
Summary of the method: (§1)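 Rats had tibial nerve transection 2–3 weeks before recording. Under isoflurane anaesthesia (5% in O2) in a stereotaxic frame, body temperature was held at 37 °C and L4-5 spinal segments were exposed by laminectomy. After stable baseline responses, compound was given as an IV bolus, with effects assessed every 15 min for up to 30 min per dose. Treatment was randomised and blinded, and dry blood spots were taken for plasma exposure.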

Rattus norvegicus [5] = experiment: Antipain activity in tibial nerve transection surgery model of rat assessed as reduction of heat evoked activity at 3 to 10 mg/kg administered as iv bolus dose measured every 15 mins for 30 mins; type: functional, organism-based; summary of the method: as §1
Cynomolgus monkey [6] = experiment: Toxicity in cynomolgus monkey assessed as change in left ventricular pressure parameters at 30 mg/kg; type: organism-based, Macaca fascicularis; settings: in vivo
Rattus norvegicus [7] = experiment: Antipain activity in tibial nerve transection surgery model of rat assessed as reduction of innocuous brush evoked activity at 3 to 10 mg/kg administered as iv bolus dose measured every 15 mins for 30 mins; type: functional, organism-based; summary of the method: as §1
Rattus norvegicus [8] = experiment: Prodrug conversion in po dosed rat assessed as formation of N-(3-chloro-4-(trifluoromethoxy)benzyl)-3-fluoro-4-(N-thiazol-2-ylsulfamoyl)benzamide; type: ADME, organism-based; settings: in vivo
Cynomolgus monkey [9] = experiment: Toxicity in cynomolgus monkey assessed as effect on ECG parameters at 30 mg/kg; type: organism-based, Macaca fascicularis; settings: in vivo
Rattus norvegicus [10] = experiment: Antipain activity in tibial nerve transection surgery model of rat assessed as reduction of noxious pinch evoked activity at 3 to 10 mg/kg administered as iv bolus dose measured every 15 mins for 30 mins; type: functional, organism-based; summary of the method: as §1

Drug metabolism (Rattus norvegicus [8]): Metabolite_Detected
SMILES: O=C(NCc1ccc(OC(F)(F)F)c(Cl)c1)c1ccc(S(=O)(=O)/N=c2\sccn2COP(=O)(O)O)c(F)c1
Activity (Cynomolgus monkey [1]): Non-Toxic
Activity (Cynomolgus monkey [2]): Non-Toxic
Activity (Cynomolgus monkey [3]): Non-Toxic
Activity (Rattus norvegicus [4]): inactive
Activity (Rattus norvegicus [5]): inactive
Activity (Cynomolgus monkey [6]): Non-Toxic
Activity (Rattus norvegicus [7]): inactive
Activity (Cynomolgus monkey [9]): Non-Toxic
Activity (Rattus norvegicus [10]): Active

Reference: ChEMBL document CHEMBL4257443, “The discovery of a potent Nav1.3 inhibitor with good oral pharmacokinetics” (Medchemcomm, 2017)
